The subject of one assay is Enterobacter cloacae. The assay is described as follows: Antibacterial activity against Enterobacter cloacae 1321E. It counts as functional. The method, boiled down:
(§1)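 MIC was determined by agar dilution on Mueller–Hinton medium.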

Assay [1] has as its system Escherichia coli. Kind of assay: Antibacterial activity against Escherichia coli 1507E. The class given is functional. The method, boiled down:
as §1

The subject of assay [2] is Pseudomonas aeruginosa. The assay is described as follows: Antibacterial activity against Pseudomonas aeruginosa 9027. It counts as functional. The method, boiled down: as §1
In assay [3] the test system is Pseudomonas aeruginosa. The assay is described as follows: Antibacterial activity against Pseudomonas aeruginosa 1771M. The class given is functional. The procedure, abridged: as §1
The subject of another assay is Salmonella typhimurium. The assay is described as follows: Antibacterial activity against Salmonella Typhimurium. It counts as functional, Salmonella enterica subsp. enterica serovar Typhimurium. Conditions: Salmonella enterica. The procedure, abridged: as §1
Assay [4] deals with Escherichia coli. The assay is described as follows: Antibacterial activity against Escherichia coli 078. It counts as functional. The method, boiled down:
as §1

For the next assay, the system named is Klebsiella aerogenes. The assay is described as follows: Antibacterial activity against Klebsiella aerogenes 1522E. It counts as functional. The procedure, abridged:
as §1

Assay [5] relates to Pseudomonas aeruginosa. Kind of assay: Antibacterial activity against Pseudomonas aeruginosa 1592E.
Assay [6] relates to Staphylococcus aureus. Kind of assay: Antibacterial activity against Staphylococcus aureus SG 511. The class given is functional.
Assay [7] in a line: Compound was evaluated for its relative half life of hydrolysis to meropenem by partially purified porcine renal dihydropeptidase-I (DHP-I). It counts as functional. Conditions: Sus scrofa.
Assay [8] relates to Staphylococcus aureus. The assay is described as follows: Antibacterial activity against Staphylococcus aureus 503. It counts as functional.
The test system of assay [9] is Staphylococcus aureus. Kind of assay: Antibacterial activity against Staphylococcus aureus 285. It counts as functional.
The next assay deals with Streptococcus pyogenes. Kind of assay: Antibacterial activity against Streptococcus pyogenes 308A. It counts as functional.

Structures are written as SMILES. ≈ marks a conversion by molar mass, not a printed value.

The values below come from ChEMBL document CHEMBL1145884, “Synthesis and biological activity of novel 1beta-methylcarbapenems with oxyiminopyrrolidinylamide moiety” (2003).

The term MIC denotes the least concentration at which growth counts as inhibited. In the case of `CO/N=C1/CCN(C(=O)[C@@H]2C[C@H](SC3=C(C(=O)O)N4C(=O)[C@H]([C@@H](C)O)[C@H]4[C@H]3C)CN2)C1`, the minimal inhibitory concentration (MIC) in the assay with Enterobacter cloacae is 0.049 µg/mL (≈ 0.108 µM); in the assay with Escherichia coli [1], 0.049 µg/mL (≈ 0.108 µM); in the assay with Pseudomonas aeruginosa [2] it was 0.391 µg/mL (≈ 0.864 µM); in the assay on Pseudomonas aeruginosa [3], 0.781 µg/mL (≈ 1.73 µM); in the assay on Salmonella typhimurium, 0.098 µg/mL (≈ 0.217 µM); with Escherichia coli [4] it was 0.049 µg/mL (≈ 0.108 µM). In addition, the values for the MIC in the assay on Klebsiella aerogenes and in the assay on Pseudomonas aeruginosa [5] were 0.049 µg/mL (≈ 0.108 µM) and 3.12 µg/mL (≈ 6.91 µM), respectively.
As to `C[C@@H](O)[C@H]1C(=O)N2C(C(=O)O)=C(SCCNC=N)C[C@H]12` [IMIPENEM ANHYDROUS], the MIC in the assay with Enterobacter cloacae turned out to be 0.195 µg/mL (≈ 0.651 µM); in the assay with Staphylococcus aureus [6] it was 0.025 µg/mL (≈ 0.0835 µM); in the assay on Escherichia coli [1], 0.195 µg/mL (≈ 0.651 µM); against Pseudomonas aeruginosa [2] it was 0.781 µg/mL (≈ 2.61 µM); in the assay with Pseudomonas aeruginosa [3], 0.195 µg/mL (≈ 0.651 µM); against Salmonella typhimurium it was 0.781 µg/mL (≈ 2.61 µM). Further, the MIC against Escherichia coli [4] was found to be 0.195 µg/mL (≈ 0.651 µM); in the assay with Staphylococcus aureus [8] it was 0.013 µg/mL (≈ 0.0434 µM); against Staphylococcus aureus [9], 0.025 µg/mL (≈ 0.0835 µM); in the assay with Klebsiella aerogenes, 0.391 µg/mL (≈ 1.31 µM); against Pseudomonas aeruginosa [5], 0.781 µg/mL (≈ 2.61 µM); in the assay with Streptococcus pyogenes, 0.007 µg/mL (≈ 0.0234 µM). This compound also came in with a relative t1/2 (DHP-I hydrolysis vs meropenem) in assay [7] of 0.17.
Regarding `CCOC(=O)C1CN(C(=O)[C@@H]2C[C@H](SC3=C(C(=O)O)N4C(=O)[C@H]([C@@H](C)O)[C@H]4[C@H]3C)CN2)C/C1=N\O` (stereo partly drawn), the minimum inhibitory concentration (MIC) against Enterobacter cloacae stood at 0.025 µg/mL (≈ 0.049 µM); against Staphylococcus aureus [6] it was 0.195 µg/mL (≈ 0.382 µM); in the assay with Escherichia coli [1], 0.049 µg/mL (≈ 0.096 µM); against Pseudomonas aeruginosa [2], 6.25 µg/mL (≈ 12.2 µM); against Pseudomonas aeruginosa [3] it was 0.391 µg/mL (≈ 0.766 µM); against Salmonella typhimurium it was 0.049 µg/mL (≈ 0.096 µM). The minimal inhibitory concentration (MIC) against Escherichia coli [4] turned out to be 0.013 µg/mL (≈ 0.0255 µM); against Staphylococcus aureus [8], 0.195 µg/mL (≈ 0.382 µM); with Staphylococcus aureus [9], 0.391 µg/mL (≈ 0.766 µM); against Klebsiella aerogenes, 0.049 µg/mL (≈ 0.096 µM); against Pseudomonas aeruginosa [5] it was 3.12 µg/mL (≈ 6.12 µM); against Streptococcus pyogenes, 0.013 µg/mL (≈ 0.0255 µM). For the same compound, the relative t1/2 (DHP-I hydrolysis vs meropenem) in [7] is 0.26.
As to `CO/N=C1\CN(C(=O)[C@@H]2C[C@H](SC3=C(C(=O)O)N4C(=O)[C@H]([C@@H](C)O)[C@H]4[C@H]3C)CN2)CC1CN` (stereo partly drawn), the minimum inhibitory concentration (MIC) turned out to be 0.025 µg/mL (≈ 0.0519 µM) against Enterobacter cloacae; 0.098 µg/mL (≈ 0.203 µM) in the assay on Staphylococcus aureus [6]; 0.049 µg/mL (≈ 0.102 µM) against Escherichia coli [1]; 0.391 µg/mL (≈ 0.812 µM) with Pseudomonas aeruginosa [2]; 0.098 µg/mL (≈ 0.203 µM) against Pseudomonas aeruginosa [3]; 0.098 µg/mL (≈ 0.203 µM) in the assay on Salmonella typhimurium. In addition, the MIC is 0.025 µg/mL (≈ 0.0519 µM) against Escherichia coli [4]; 0.049 µg/mL (≈ 0.102 µM) with Staphylococcus aureus [8]; 0.195 µg/mL (≈ 0.405 µM) against Staphylococcus aureus [9]; 0.098 µg/mL (≈ 0.203 µM) with Klebsiella aerogenes; 0.195 µg/mL (≈ 0.405 µM) against Pseudomonas aeruginosa [5]; 0.004 µg/mL (≈ 0.00831 µM) with Streptococcus pyogenes. The compound also showed a relative t1/2 (DHP-I hydrolysis vs meropenem) in [7] of 0.25.
In the case of `C[C@@H](O)[C@H]1C(=O)N2C(C(=O)O)=C(S[C@@H]3CN[C@H](C(=O)N4C/C(=N\O)C(CN)C4)C3)[C@H](C)[C@H]12` (stereo partly drawn), the minimal inhibitory concentration (MIC) against Enterobacter cloacae turned out to be 0.049 µg/mL (≈ 0.105 µM); against Staphylococcus aureus [6], 0.098 µg/mL (≈ 0.21 µM); with Escherichia coli [1] it was 0.049 µg/mL (≈ 0.105 µM); with Pseudomonas aeruginosa [2], 0.195 µg/mL (≈ 0.417 µM); in the assay with Pseudomonas aeruginosa [3] it was 0.098 µg/mL (≈ 0.21 µM); in the assay with Salmonella typhimurium, 0.098 µg/mL (≈ 0.21 µM). In addition, the minimum inhibitory concentration (MIC) came to 0.025 µg/mL (≈ 0.0535 µM) in the assay on Escherichia coli [4]; 0.098 µg/mL (≈ 0.21 µM) in the assay on Staphylococcus aureus [8]; 0.195 µg/mL (≈ 0.417 µM) against Staphylococcus aureus [9]; 0.098 µg/mL (≈ 0.21 µM) against Klebsiella aerogenes; 0.098 µg/mL (≈ 0.21 µM) in the assay with Pseudomonas aeruginosa [5]; 0.002 µg/mL (≈ 0.00428 µM) against Streptococcus pyogenes. The same compound showed a relative t1/2 (DHP-I hydrolysis vs meropenem) in assay [7] of 0.31.
For the compound `C[C@@H](O)[C@H]1C(=O)N2C(C(=O)O)=C(S[C@@H]3CN[C@H](C(=O)N4C/C(=N\O)C(C(=O)O)C4)C3)[C@H](C)[C@H]12` (stereo partly drawn), the minimum inhibitory concentration (MIC) was determined as 0.025 µg/mL (≈ 0.0518 µM) in the assay on Enterobacter cloacae; 0.098 µg/mL (≈ 0.203 µM) in the assay with Staphylococcus aureus [6]; 0.025 µg/mL (≈ 0.0518 µM) against Escherichia coli [1]; 0.391 µg/mL (≈ 0.81 µM) in the assay with Pseudomonas aeruginosa [2]; 0.195 µg/mL (≈ 0.404 µM) in the assay with Pseudomonas aeruginosa [3]; 0.049 µg/mL (≈ 0.102 µM) in the assay on Salmonella typhimurium. The minimal inhibitory concentration (MIC) was found to be 0.013 µg/mL (≈ 0.0269 µM) with Escherichia coli [4]; 0.098 µg/mL (≈ 0.203 µM) in the assay on Staphylococcus aureus [8]; 0.195 µg/mL (≈ 0.404 µM) against Staphylococcus aureus [9]; 0.049 µg/mL (≈ 0.102 µM) with Klebsiella aerogenes; 0.391 µg/mL (≈ 0.81 µM) against Pseudomonas aeruginosa [5]; 0.013 µg/mL (≈ 0.0269 µM) against Streptococcus pyogenes. This compound displayed a relative t1/2 (DHP-I hydrolysis vs meropenem) in [7] of 0.54.
